According to publication PMC3359464 (Medicinal Chemistry Research, 2011):
Residues, ends and D or L forms follow the SMILES beside them.

Assays:
[1] = system: rat spinal cord homogenate; settings: ref Sugimoto-Watanabe et al., [1999]; cited from earlier work
[2] = molecular target: T1, APM (Sus scrofa, UniProt P15145); experiment: Degradation rates of EMs by purified APM with and without inhibitors; type: biochemical
T1 sequence (P15145 2-963): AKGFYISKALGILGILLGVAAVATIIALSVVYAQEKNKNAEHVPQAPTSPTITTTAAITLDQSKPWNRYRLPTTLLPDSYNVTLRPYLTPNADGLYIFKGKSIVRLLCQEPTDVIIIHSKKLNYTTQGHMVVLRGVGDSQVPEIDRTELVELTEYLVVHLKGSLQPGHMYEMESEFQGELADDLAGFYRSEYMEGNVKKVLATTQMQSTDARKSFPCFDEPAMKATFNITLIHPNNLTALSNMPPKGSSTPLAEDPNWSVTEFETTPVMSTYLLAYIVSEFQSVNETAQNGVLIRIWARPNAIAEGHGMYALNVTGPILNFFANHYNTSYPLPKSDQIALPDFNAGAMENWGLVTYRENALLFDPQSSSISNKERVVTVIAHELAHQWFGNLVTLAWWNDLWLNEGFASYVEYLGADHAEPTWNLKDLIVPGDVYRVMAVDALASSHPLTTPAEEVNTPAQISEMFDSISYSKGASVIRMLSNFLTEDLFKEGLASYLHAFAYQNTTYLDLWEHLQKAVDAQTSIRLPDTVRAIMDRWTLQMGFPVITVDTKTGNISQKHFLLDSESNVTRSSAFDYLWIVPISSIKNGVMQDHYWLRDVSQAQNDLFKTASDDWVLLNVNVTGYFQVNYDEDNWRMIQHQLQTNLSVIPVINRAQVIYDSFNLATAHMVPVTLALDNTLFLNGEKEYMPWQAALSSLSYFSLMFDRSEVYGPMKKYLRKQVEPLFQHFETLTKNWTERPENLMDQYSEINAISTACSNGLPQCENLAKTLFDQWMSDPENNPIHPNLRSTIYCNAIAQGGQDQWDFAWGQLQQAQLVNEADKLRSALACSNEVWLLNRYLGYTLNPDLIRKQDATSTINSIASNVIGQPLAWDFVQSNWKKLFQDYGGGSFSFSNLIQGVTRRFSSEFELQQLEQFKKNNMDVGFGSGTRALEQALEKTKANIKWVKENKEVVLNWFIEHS

[3] = molecular target: T2, APM (Sus scrofa, UniProt P15145, species not given); experiment: as above; type: biochemical; settings: purified APM (commercially available enzyme), pH 7.4
T2 sequence (P15145 2-963): T1 sequence (P15145 2-963)

[4] = system: DPP IV; experiment: Degradation rates of EMs by purified DPP IV with and without inhibitors; type: biochemical
Summary of the method: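 Commercial purified DPP IV at 0.002 mg protein/ml incubated with endomorphin and test compound (1 mM solutions in 50 mM Tris–HCl, pH 7.4) at 37°C for 0, 7.5, 15, 22.5 and 30 min. Stopped on ice with 1 M HCl, centrifuged, RP-HPLC on C18 (0.1% TFA/acetonitrile gradient). k from linear regression of ln(A/A0) versus time; % inhibition from k with and without inhibitor. Three experiments in duplicate; mean ± SEM.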

[5] = Blood-brain barrier crossing; type: in vivo; settings: preliminary results
[6] = substrate EM-1, 37°C, 0-30 min, Tris-HCl pH 7.4
[7] = substrate EM-2, 37°C, 0-30 min, Tris-HCl pH 7.4

Compound: CCCCC[C@H](CC(=O)NO)C(=O)N[C@H](C(=O)N1CCC[C@H]1CO)C(C)C [Actinonin, actinonin]
- Effect on EM-1 degradation in rat spinal cord homogenate [1]: significantly blocked EM-1 degradation
- 100 × k, degradation rate of EM-1 by APM in the presence of inhibitor [2, 6]: 1.88 ± 0.09 min⁻¹
- 100 × k, degradation rate of EM-2 by APM in the presence of inhibitor [2, 7]: 1.50 ± 0.05 min⁻¹

Compound: NC(=O)[C@H](Cc1ccccc1)NC(=O)[C@H](Cc1c[nH]c2ccccc12)NC(=O)[C@@H]1CCCN1C(=O)[C@@H](N)Cc1ccc(O)cc1 [EM-1, Tyr-Pro-Trp-Phe-NH2]
- half-life [3]: 19.7 ± 0.5 min
- 100 × k, degradation rate of EM-1 by APM alone ([2]; without inhibitor, 37°C): 3.51 ± 0.09 min⁻¹
- half-life ([4]; purified DPP IV (commercially available enzyme), pH 7.4): 16.7 ± 0.52 min
- Resistance to DPP IV relative to EM-2 ([4]; without inhibitor): about 1.5 times
- 100 × k, degradation rate of EM-1 by DPP IV alone ([4]; without inhibitor, 37°C): 4.12 ± 0.2 min⁻¹

Compound: C[C@H](NC(=O)[C@@H]1CCCN1C(=O)[C@@H](N)Cc1ccc(O)cc1)C(N)=O [EMDB-2, Tyr-Pro-Ala-NH2] (H-Tyr-Pro-Ala-NH2; N-terminus assumed)
- Crossing of the blood-brain barrier [5]: do not cross the blood–brain barrier

Compound: Ile-Pro-Ile [Diprotin A]
- 100 × k, degradation rate of EM-1 by DPP IV in the presence of inhibitor [4, 6]: 0.13 ± 0.01 min⁻¹
- 100 × k, degradation rate of EM-2 by DPP IV in the presence of inhibitor [4, 7]: 0.18 ± 0.01 min⁻¹
